From publication PMC3529859 (Leukemia, 2012)

Legend:
Assay type in all cases: cell-based, human
[1] = test system: KIT D816V+ primary bone marrow mast cells; settings: 1 µM (1000 nM); 7 d; SCF 100 ng/ml; KIT D816V-positive patients n=5
Procedure, shortened: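 Bone marrow mononuclear cells from patients with systemic mastocytosis (WHO criteria, IRB-approved protocol, informed consent), with KIT D816V status determined by PCR/RFLP. Cells were incubated with test compound at 0, 100 or 1000 nM in 0.1% DMSO for 7 d with SCF (100 ng/ml), then mast cell viability was assessed.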

[2] = test system: SCF-enhanced degranulation of primary HuMCs; assay: SCF-enhanced degranulation of HuMCs; settings: Ag 0.1 ng/ml + SCF 10 ng/ml; up to 1000 nM
[3] = test system: FcεRI-mediated degranulation of primary HuMCs; assay: FcεRI-mediated degranulation of HuMCs; settings: Ag 1 ng/ml; inhibition observed only at 1000 nM

Structure (SMILES)	reduction in the viability of mast cells [1]	effect on SCF-enhanced degranulation [2]	effect on FcεRI mediated mast cell degranulation [3]
CO[C@@H]1[C@H](N(C)C(=O)c2ccccc2)C[C@H]2O[C@]1(C)n1c3ccccc3c3c4c(c5c6ccccc6n2c5c31)C(=O)NC4 [PKC 412]	88%		
Cc1ccc(NC(=O)c2ccc(CN3CCN(C)CC3)cc2)cc1Nc1nccc(-c2cccnc2)n1 [imatinib]		inhibited SCF-enhanced degranulation at the highest concentration	minimal effects
